Measurements published in ChEMBL document CHEMBL1131023, “Identification of a dihydropyridine as a potent alpha1a adrenoceptor-selective antagonist that inhibits phenylephrine-induced contraction of the human prostate” (J Med Chem, 1998).

Assays:
[1] = molecular target: T1, Alpha-1D adrenergic receptor (Homo sapiens, UniProt P25100); assay: Binding affinity determined by displacement of [3H]prazosin from alpha-1D adrenergic receptor
T1 sequence (P25100 whole entry): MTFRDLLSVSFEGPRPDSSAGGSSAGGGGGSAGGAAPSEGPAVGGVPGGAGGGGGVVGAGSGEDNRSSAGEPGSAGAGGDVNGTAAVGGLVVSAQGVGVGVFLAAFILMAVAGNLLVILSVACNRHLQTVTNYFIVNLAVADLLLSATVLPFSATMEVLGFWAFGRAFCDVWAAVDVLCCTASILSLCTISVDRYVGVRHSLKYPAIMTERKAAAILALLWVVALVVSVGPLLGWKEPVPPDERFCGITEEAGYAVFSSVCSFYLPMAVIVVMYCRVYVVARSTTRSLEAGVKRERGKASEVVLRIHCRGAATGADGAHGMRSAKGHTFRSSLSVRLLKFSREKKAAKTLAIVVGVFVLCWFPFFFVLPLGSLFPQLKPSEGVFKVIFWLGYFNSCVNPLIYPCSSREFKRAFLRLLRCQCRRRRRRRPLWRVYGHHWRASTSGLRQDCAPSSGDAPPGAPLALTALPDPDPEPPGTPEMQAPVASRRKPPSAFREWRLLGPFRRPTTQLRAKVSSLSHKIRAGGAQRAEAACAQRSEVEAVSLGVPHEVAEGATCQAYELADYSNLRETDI
In short: (§1)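 Radioligand displacement binding at the cloned receptor, incubated for 30 min.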

[2] = molecular target: T2, Alpha-2A adrenergic receptor (Homo sapiens, UniProt P08913); assay: Binding affinity determined by displacement of [3H]rauwolscine from alpha-2A adrenergic receptor; in short: as §1
T2 sequence (P08913 whole entry): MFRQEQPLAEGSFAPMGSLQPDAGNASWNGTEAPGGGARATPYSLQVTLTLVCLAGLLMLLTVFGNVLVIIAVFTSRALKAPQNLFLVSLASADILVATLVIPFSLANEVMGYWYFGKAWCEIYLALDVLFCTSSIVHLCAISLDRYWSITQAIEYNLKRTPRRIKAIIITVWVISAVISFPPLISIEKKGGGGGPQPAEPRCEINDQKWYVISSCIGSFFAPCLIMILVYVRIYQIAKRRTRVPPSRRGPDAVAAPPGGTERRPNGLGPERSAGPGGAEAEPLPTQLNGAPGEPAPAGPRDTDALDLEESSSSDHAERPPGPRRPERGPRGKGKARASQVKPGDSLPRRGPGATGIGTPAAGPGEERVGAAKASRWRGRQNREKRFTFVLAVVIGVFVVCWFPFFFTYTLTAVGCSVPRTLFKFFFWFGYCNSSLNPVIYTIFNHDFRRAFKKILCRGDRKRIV

[3] = molecular target: T3, Alpha-1A adrenergic receptor (Homo sapiens, UniProt P35348); assay: Binding affinity determined by displacement of [3H]prazosin from alpha-1A adrenergic receptor
T3 sequence (P35348 whole entry): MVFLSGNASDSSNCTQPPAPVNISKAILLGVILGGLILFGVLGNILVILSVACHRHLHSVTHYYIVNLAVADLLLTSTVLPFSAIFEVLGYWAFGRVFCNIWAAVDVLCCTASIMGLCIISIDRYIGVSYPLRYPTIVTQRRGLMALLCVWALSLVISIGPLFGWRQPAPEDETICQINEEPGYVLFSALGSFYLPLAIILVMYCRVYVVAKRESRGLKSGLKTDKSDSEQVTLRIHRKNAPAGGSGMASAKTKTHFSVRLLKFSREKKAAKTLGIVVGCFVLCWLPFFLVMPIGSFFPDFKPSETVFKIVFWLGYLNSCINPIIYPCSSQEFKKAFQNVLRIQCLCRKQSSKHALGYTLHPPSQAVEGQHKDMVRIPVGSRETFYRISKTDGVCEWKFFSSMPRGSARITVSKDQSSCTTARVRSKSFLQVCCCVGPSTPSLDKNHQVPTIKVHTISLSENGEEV

[4] = molecular target: T4, Alpha-2B adrenergic receptor (Homo sapiens, UniProt P18089); assay: Binding affinity determined by displacement of [3H]rauwolscine from alpha-2B adrenergic receptor
T4 sequence (P18089 whole entry): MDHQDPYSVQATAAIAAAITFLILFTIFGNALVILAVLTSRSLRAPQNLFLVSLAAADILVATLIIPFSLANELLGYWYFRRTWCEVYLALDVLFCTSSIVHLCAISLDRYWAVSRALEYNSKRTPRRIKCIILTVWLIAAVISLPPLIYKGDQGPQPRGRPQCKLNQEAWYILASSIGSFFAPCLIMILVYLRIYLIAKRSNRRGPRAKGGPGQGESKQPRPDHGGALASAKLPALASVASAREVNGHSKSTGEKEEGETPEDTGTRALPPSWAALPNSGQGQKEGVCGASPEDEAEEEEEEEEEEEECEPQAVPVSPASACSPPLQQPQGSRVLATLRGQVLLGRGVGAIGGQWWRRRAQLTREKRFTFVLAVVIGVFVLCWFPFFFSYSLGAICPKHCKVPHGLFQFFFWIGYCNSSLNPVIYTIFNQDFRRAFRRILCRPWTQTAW

[5] = molecular target: T5, Alpha-1B adrenergic receptor (Homo sapiens, UniProt P35368); assay: Binding affinity determined by displacement of [3H]prazosin from alpha-1B adrenergic receptor
T5 sequence (P35368 whole entry): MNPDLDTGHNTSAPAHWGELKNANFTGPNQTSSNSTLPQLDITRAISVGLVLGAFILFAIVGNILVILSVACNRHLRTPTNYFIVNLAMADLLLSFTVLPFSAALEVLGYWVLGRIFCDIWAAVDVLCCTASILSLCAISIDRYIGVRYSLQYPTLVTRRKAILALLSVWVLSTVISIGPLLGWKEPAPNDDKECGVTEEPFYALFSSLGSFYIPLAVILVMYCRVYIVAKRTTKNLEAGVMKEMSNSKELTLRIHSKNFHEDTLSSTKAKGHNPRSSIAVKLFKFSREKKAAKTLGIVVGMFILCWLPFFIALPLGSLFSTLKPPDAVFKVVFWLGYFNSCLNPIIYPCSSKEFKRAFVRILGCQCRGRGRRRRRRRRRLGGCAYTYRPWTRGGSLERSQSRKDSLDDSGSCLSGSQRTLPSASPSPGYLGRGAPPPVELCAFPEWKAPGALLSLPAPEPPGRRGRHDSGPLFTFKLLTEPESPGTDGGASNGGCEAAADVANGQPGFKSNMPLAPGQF

[6] = molecular target: T6, Alpha-2C adrenergic receptor (Homo sapiens, UniProt P18825); assay: Binding affinity assayed by displacement of [3H]rauwolscine from human alpha-2C adrenergic receptor; in short: as §1
T6 sequence (P18825 whole entry): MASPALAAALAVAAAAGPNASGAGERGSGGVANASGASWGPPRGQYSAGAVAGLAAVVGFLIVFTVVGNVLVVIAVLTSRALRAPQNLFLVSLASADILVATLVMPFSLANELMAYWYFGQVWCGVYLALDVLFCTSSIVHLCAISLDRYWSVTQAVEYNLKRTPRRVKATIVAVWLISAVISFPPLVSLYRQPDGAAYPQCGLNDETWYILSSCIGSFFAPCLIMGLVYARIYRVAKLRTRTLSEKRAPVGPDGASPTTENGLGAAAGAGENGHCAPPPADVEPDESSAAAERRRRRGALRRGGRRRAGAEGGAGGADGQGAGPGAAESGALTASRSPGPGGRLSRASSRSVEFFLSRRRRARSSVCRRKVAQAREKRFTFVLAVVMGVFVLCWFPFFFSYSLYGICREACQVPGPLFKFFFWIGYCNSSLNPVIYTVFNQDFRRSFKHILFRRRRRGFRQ

[7] = molecular target: Voltage-gated L-type calcium channel (Rattus norvegicus, UniProt P22002+Q02485+P27732); assay: Binding affinity at the L-type [Ca2+] channel from rat brain homogenate by [3H]nitrendipine displacement.; format: tissue-based

CO/C(O)=C1\C(C)=NC(C)=C(C(=O)NCCCCN2CCC(c3ccccc3)(c3ccccc3)CC2)C1c1ccc([N+](=O)[O-])cc1 (configuration not stated)
Ki [1]: 331 nM | Ki [2]: 646 nM | Ki [3]: 14.8 nM | Ki [4]: 372 nM | Ki [5]: 135 nM | Ki [6]: 282 nM | Log Ki [7]: < -6

CC1=C(C(N)=O)C(c2ccc3c(c2)OCO3)C(C(=O)NCCCN2CCC(c3ccccc3)(c3ccccc3)CC2)=C(C)N1 (configuration not stated)
Ki [1]: 1150 nM | Ki [2]: 501 nM | Ki [3]: 8.71 nM | Ki [4]: 204 nM | Ki [5]: 1170 nM | Ki [6]: 724 nM | Log Ki [7]: < -6

CO/C(O)=C1\C(C)=NC(C)=C(C(=O)NCCCN2CCC(c3ccccc3)(c3ccccc3)CC2)C1c1ccc(C)cc1 (configuration not stated)
Ki [1]: 316 nM | Ki [2]: 1290 nM | Ki [3]: 1.38 nM | Ki [4]: 912 nM | Ki [5]: 269 nM | Ki [6]: 417 nM | Log Ki [7]: < -6

CC(=O)C1=C(C)NC(C)=C(C(=O)NCCCN2CCC(c3ccccc3)(c3ccccc3)CC2)C1c1ccc2c(c1)OCO2 (configuration not stated)
Ki [1]: 457 nM | Ki [2]: 955 nM | Ki [3]: 8.91 nM | Ki [4]: 380 nM | Ki [5]: 380 nM | Ki [6]: 407 nM | Log Ki [7]: < -6

CO/C(O)=C1\C(C)=NC(C)=C(C(=O)NCCCN2CCC(c3ccccc3)CC2)C1c1ccc([N+](=O)[O-])cc1 (configuration not stated)
Ki [1]: 66.1 nM | Ki [2]: 275 nM | Ki [3]: 0.229 nM | Ki [4]: 219 nM | Ki [5]: 13.5 nM | Ki [6]: 81.3 nM | Log Ki [7]: < -6

CO/C(O)=C1\C(C)=NC(C)=C(C(=O)NCCCN2CCC(c3ccccc3)(c3ccccc3)CC2)C1c1ccc2c(c1)OCO2 (configuration not stated)
Ki [1]: 302 nM | Ki [2]: 1120 nM | Ki [3]: 1.12 nM | Ki [4]: 871 nM | Ki [5]: 224 nM | Ki [6]: 575 nM | Log Ki [7]: < -6
